In assay [1] the target is T1, Transient receptor potential cation channel subfamily A member 1 (Rattus norvegicus, UniProt Q6RI86). The assay can be described thus: Agonist activity at rat TRPA1 receptor expressed in HEK293 cells assessed as increase in intracellular Ca2+ concentration by spectrofluorimetric analysis. In kind it is cell-based. In outline:
(§1)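 HEK293 cells stably transfected with human TRPV1 or rat TRPA1 cDNA (pcDNA3, G-418 selection) were loaded 1 h at room temperature with Fluo-4-AM, washed and suspended in Tyrode's buffer pH 7.4. [Ca²⁺]i was read by stirred-cuvette spectrofluorimetry before and after adding test compound at various concentrations. Signal from untransfected cells was subtracted. Efficacy was taken as percent of ionomycin (4 µM) for TRPV1 and percent of allyl isothiocyanate (100 µM) for TRPA1; EC50 was also derived.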

The target of assay [2] is Transient receptor potential cation channel subfamily A member 1 (Rattus norvegicus) (UniProt Q6RI86). As to the kind of experiment: Agonist activity at rat TRPA1 receptor expressed in HEK293 cells assessed as increase in intracellular Ca2+ concentration by spectrofluorimetric analysis relative to allyl isothiocyanate. The class given is cell-based. A digest of the protocol: as §1
Sequence of Transient receptor potential cation channel subfamily A member 1 (Rattus norvegicus) (Q6RI86 whole entry): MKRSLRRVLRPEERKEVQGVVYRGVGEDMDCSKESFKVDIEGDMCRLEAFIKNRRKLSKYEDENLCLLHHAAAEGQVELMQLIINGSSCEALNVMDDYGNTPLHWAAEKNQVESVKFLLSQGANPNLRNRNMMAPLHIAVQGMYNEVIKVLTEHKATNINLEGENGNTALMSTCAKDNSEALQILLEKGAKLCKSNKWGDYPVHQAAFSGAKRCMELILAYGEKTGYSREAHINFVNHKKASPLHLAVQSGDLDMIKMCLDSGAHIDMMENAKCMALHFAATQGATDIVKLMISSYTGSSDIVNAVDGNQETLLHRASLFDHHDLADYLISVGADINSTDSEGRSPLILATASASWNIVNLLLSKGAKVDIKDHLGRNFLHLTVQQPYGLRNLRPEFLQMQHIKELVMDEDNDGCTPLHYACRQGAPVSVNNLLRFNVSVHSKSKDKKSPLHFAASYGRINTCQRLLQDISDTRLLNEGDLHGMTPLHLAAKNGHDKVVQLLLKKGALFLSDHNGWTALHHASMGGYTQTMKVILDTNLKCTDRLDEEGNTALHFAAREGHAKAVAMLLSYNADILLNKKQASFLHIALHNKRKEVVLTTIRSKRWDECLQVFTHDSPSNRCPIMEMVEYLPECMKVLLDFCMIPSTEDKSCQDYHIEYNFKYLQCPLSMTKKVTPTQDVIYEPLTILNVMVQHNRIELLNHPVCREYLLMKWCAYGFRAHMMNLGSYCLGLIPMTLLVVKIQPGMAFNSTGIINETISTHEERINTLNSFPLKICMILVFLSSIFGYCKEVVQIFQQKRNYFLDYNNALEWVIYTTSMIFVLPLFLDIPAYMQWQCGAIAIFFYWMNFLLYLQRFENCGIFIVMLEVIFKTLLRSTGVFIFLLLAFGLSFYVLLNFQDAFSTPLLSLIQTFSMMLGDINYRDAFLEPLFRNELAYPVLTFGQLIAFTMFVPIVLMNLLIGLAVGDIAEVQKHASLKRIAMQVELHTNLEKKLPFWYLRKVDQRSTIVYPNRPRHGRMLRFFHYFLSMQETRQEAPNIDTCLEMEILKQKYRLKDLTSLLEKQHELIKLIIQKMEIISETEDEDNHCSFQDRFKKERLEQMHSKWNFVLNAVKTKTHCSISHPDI

Assay [3] deals with T2, Transient receptor potential cation channel subfamily V member 1 (Homo sapiens, UniProt Q8NER1). As to the kind of experiment: Antagonist activity at human TRPV1 receptor expressed in HEK293 cells assessed as inhibition of capsaicin-induced intracellular Ca2+ elevation incubated for 5 mins prior to capsaicin-stimulation by spectrofluorimetric analysis. In kind it is cell-based. A digest of the protocol:
(§2)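 Fluo-4-loaded HEK293 cells stably expressing human TRPV1 or rat TRPA1, in Tyrode's buffer pH 7.4, received test compound in the cuvette 5 min before agonist: capsaicin 0.1 µM for TRPV1, AITC 100 µM for TRPA1. The [Ca²⁺]i rise with agonist alone was set to 100%. IC50 came from a variable-slope sigmoidal fit. Untransfected-cell signal was subtracted.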

Assay [4] has as its target T2, Transient receptor potential cation channel subfamily V member 1. As to the kind of experiment: Agonist activity at human TRPV1 receptor expressed in HEK293 cells assessed as increase in intracellular Ca2+ concentration by spectrofluorimetric analysis. In kind it is cell-based. A digest of the protocol:
as §1

Assay [5] shares this target. The assay can be described thus: Agonist activity at human TRPV1 receptor expressed in HEK293 cells assessed as increase in intracellular Ca2+ concentration by spectrofluorimetric analysis relative to ionomycin. The class given is cell-based. In outline:
as §1

Assay [6] has as its target T3, Fatty-acid amide hydrolase 1 (Rattus norvegicus, UniProt P97612).
T3 sequence (P97612 whole entry): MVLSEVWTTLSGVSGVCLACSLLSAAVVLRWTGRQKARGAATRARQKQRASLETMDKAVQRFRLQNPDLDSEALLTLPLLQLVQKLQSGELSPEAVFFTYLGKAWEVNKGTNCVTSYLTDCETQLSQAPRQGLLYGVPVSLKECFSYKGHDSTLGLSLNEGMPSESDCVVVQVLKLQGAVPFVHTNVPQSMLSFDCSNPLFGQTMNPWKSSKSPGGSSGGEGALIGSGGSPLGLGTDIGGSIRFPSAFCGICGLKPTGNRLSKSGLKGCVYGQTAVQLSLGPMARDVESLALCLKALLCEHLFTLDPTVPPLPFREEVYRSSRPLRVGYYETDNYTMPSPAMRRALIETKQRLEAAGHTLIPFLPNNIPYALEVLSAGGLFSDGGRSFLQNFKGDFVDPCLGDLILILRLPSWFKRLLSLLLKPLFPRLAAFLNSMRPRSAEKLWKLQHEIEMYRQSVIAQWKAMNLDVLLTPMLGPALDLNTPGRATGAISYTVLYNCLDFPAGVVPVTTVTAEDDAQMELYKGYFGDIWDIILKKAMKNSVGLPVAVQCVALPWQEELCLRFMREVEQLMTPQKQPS
The assay can be described thus: Inhibition of FAAH in rat brain membranes assessed as [14C]AEA hydrolysis to [14C]Ethanolamine after 30 mins by scintillation counting analysis. The class given is cell membranes. A digest of the protocol:
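Rat brain membranes were incubated with [¹⁴C]AEA in 50 mM Tris-HCl pH 9 for 30 min at 37 °C. Released [¹⁴C]ethanolamine in the aqueous phase was counted by scintillation after CHCl₃/CH₃OH 2/1 extraction. IC50 was the concentration giving 50% inhibition.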

Assay [7] concerns the target T1, Transient receptor potential cation channel subfamily A member 1. As to the kind of experiment: Antagonist activity at rat TRPA1 receptor expressed in HEK293 cells assessed as inhibition of allyl isothiocyanate-induced intracellular Ca2+ elevation incubated for 5 mins prior to allyl isothiocyanate-stimulation by spectrofluorimetric analysis. In kind it is cell-based. A digest of the protocol:
as §2

Another assay has as its target T4, Monoglyceride lipase (Homo sapiens, UniProt Q99685).
T4 sequence (Q99685 whole entry): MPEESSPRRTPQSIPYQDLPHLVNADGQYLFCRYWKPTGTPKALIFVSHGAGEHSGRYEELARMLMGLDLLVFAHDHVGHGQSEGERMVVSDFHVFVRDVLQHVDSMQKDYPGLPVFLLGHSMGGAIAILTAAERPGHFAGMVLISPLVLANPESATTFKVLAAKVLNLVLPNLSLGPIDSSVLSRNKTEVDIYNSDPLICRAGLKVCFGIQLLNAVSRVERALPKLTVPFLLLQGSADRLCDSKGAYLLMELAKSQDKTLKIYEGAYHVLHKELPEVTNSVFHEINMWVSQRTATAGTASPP
As to the kind of experiment: Inhibition of MAGL (unknown origin) expressed in African green monkey COS7 cell cytosolic fraction assessed as [3H]2-AG hydrolysis to [3H]arachidonic acid after 20 mins by beta counting analysis. More on the design: species or system COS-7.

T2 sequence (Q8NER1 whole entry): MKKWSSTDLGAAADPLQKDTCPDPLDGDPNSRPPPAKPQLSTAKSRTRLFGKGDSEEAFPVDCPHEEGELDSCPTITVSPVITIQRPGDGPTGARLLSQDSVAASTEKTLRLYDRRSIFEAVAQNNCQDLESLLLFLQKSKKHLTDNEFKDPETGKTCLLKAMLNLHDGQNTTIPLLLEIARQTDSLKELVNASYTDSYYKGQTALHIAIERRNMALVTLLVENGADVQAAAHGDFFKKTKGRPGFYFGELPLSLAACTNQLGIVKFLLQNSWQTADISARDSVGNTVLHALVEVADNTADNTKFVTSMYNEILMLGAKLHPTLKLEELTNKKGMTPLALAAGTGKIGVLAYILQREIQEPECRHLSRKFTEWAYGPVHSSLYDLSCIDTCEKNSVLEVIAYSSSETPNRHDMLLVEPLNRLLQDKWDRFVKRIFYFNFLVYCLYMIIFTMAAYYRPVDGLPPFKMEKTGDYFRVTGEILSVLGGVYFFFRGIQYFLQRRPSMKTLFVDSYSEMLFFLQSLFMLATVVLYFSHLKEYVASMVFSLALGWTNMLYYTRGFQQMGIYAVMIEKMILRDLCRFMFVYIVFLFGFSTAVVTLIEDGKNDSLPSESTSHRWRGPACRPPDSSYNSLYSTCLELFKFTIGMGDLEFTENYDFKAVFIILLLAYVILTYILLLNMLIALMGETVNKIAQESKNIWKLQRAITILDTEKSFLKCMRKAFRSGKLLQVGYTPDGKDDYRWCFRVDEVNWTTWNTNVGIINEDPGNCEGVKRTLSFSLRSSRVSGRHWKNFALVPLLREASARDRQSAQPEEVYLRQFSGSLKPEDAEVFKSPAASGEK
T1 sequence (Q6RI86 whole entry): as the sequence (Q6RI86 whole entry) above

The term EC50 denotes the concentration that produces a half-maximal response. Usually IC50 stands for the midpoint of a concentration-inhibition curve. `Cc1ccc(-c2ccc(Cc3nnn(C(=O)N(C)C)n3)cc2)cc1`: the EC50 stood at 10.3 µM in assay [1] and 4.8 µM in assay [4]. For the same molecule, the results for the Efficacy in assay [2] and in assay [5] were 275% and 33.3%, respectively. Moreover, the IC50 in assay [3] amounted to 20.6 µM; in assay [6], 46.2 nM; in assay [7], 10.5 µM.

In the case of `CN(C)C(=O)n1nnnc1Cc1ccc(-c2ccccc2O)cc1`, the EC50 in assay [1] was found to be 59.7 µM. The Efficacy in assay [2] is 228%; in assay [5], below 10%. The IC50 is above 100 µM in assay [3], above 1000 nM on Monoglyceride lipase, 15.6 nM in assay [6] and above 100 µM in assay [7].

With `COC(=O)c1cccc(-c2ccc(Cc3nnnn3C(=O)N(C)C)cc2)c1`, the Efficacy in assay [2] and in assay [5] was below 10% throughout. For the same molecule, the IC50 in assay [3] is above 100 µM; on Monoglyceride lipase it was above 1000 nM; in assay [6] it was 12.1 nM; in assay [7], 99.8 µM.

For the molecule `CC(=O)c1cccc(-c2ccc(Cc3nnn(C(=O)N(C)C)n3)cc2)c1`, the Efficacy in assay [2] and in assay [5] was below 10% each time. The IC50 was above 100 µM in assay [3], 34.2 nM in assay [6] and 97.2 µM in assay [7].

For `CN(C)C(=O)n1nnc(Cc2ccc(-c3ccc(CO)cc3)cc2)n1`, the EC50 in assay [1] is 24.4 µM. The Efficacy in assay [2] is 67.3%; in assay [5] it was below 10%. Moreover, the IC50 was above 100 µM in assay [3], 7.5 nM in assay [6] and 70.6 µM in assay [7].

Regarding `CN(C)C(=O)n1nnnc1Cc1ccc(-c2ccc(CO)cc2)cc1`, the EC50 in assay [1] came to 24.2 µM. Besides, the Efficacy was 58.7% in assay [2] and below 10% in assay [5]. Also, the IC50 in assay [3] was above 100 µM; on Monoglyceride lipase, above 1000 nM; in assay [6], 37.4 nM; in assay [7], 52.6 µM.

Regarding `CN(C)C(=O)n1nnc(Cc2ccc(-c3cccc(C(N)=O)c3)cc2)n1`, the Efficacy in assay [2] and in assay [5] was below 10% throughout. The IC50 was 91.8 µM in assay [3], 7.1 nM in assay [6] and 83.1 µM in assay [7].

As to `CN(C)C(=O)n1nnnc1Cc1ccc(-c2ccc(O)cc2)cc1`, the EC50 in assay [1] was 21.7 µM. In addition, the Efficacy in assay [2] is 40.5%; in assay [5], below 10%. Besides, the IC50 is above 100 µM in assay [3], above 1000 nM on Monoglyceride lipase, 16.7 nM in assay [6] and above 100 µM in assay [7].

In the case of `CN(C)C(=O)n1nnnc1Cc1ccc(-c2cccc(CO)c2)cc1`, the Efficacy in assay [2] and in assay [5] was below 10% throughout. Also, the IC50 in assay [3] was above 100 µM; in assay [6], 10.6 nM; in assay [7] it was above 100 µM.

Turning to `CC(=O)c1cccc(-c2ccc(Cc3nnnn3C(=O)N(C)C)cc2)c1`, the Efficacy in assay [2] and in assay [5] was below 10% each time. The IC50 in assay [3] was above 100 µM; at Monoglyceride lipase, above 1000 nM; in assay [6], 14.7 nM; in assay [7], above 100 µM.

On to `CN(C)C(=O)n1nnnc1Cc1ccc(-c2ccccc2)cc1`, for which the EC50 in assay [1] came out at 26.9 µM. Also, the Efficacy in assay [2] was 101%; in assay [5], below 10%. Further, the figures for the IC50 in assay [3] and in assay [7] were above 100 µM and 49.4 µM, respectively.

Turning to `O=C(N1CCCCC1)n1nnc(Cc2ccc(-c3ccccc3)cc2)n1`, the EC50 in assay [1] is 3.7 µM; in assay [4] it was 1.8 µM. The Efficacy in assay [2] stood at 130%; in assay [5], 66.7%. In addition, the results for the IC50 in assay [3], in assay [6] and in assay [7] were 7.4 µM, 68.1 nM and 21.5 µM, respectively.

As for `CN(CCCCc1ccccc1)C(=O)n1nnc(Cc2ccc(-c3ccccc3)cc2)n1`, the Efficacy in assay [2] was below 10%; in assay [5] it was 15.9%. Moreover, the IC50 in assay [3] is 47.6 µM; in assay [6], 11.6 nM; in assay [7], 92.1 µM. Also, in assay [4], the EC50 turned out to be 1.7 µM.

Regarding `Cc1cccc(-c2ccc(Cc3nnn(C(=O)N(C)C)n3)cc2)c1`, in assay [1], the EC50 was 15 µM. Further, the results for the Efficacy in assay [2] and in assay [5] were 187% and below 10%, respectively. In addition, the IC50 in assay [3] is 78.9 µM; in assay [6], 48.5 nM; in assay [7], 17.8 µM.

With `Cc1ccccc1-c1ccc(Cc2nnn(C(=O)N(C)C)n2)cc1`, the EC50 in assay [1] came out at 15.9 µM. Also, the Efficacy in assay [2] was 202%; in assay [5], below 10%. Moreover, the IC50 is above 100 µM in assay [3], 51.7 nM in assay [6] and 18.9 µM in assay [7].

Regarding `CN(C)C(=O)n1nnc(Cc2ccc(-c3ccccc3)cc2)n1`, the EC50 in assay [1] was 20.1 µM; in assay [4] it was 5 µM. The Efficacy in assay [2] came out at 186%; in assay [5], 14.5%. Moreover, the IC50 in assay [3] was found to be 31.3 µM; in assay [7], 11.2 µM.

As for `COC(=O)c1cccc(-c2ccc(Cc3nnn(C(=O)N(C)C)n3)cc2)c1`, the Efficacy in assay [2] and in assay [5] was below 10% in each case. Moreover, the IC50 in assay [3] was above 100 µM; in assay [6] it was 12.3 nM; in assay [7] it was 91.2 µM.

For the molecule `Cc1ccccc1-c1ccc(Cc2nnnn2C(=O)N(C)C)cc1`, in assay [1], the EC50 was 48.7 µM. The values for the Efficacy in assay [2] and in assay [5] were 349% and below 10%, respectively. The IC50 is above 100 µM in assay [3], above 1000 nM at Monoglyceride lipase, 35.5 nM in assay [6] and 45.2 µM in assay [7].

Turning to `CN(Cc1ccc2ccccc2c1)C(=O)n1nnc(Cc2ccc(-c3ccccc3)cc2)n1`, the Efficacy in assay [2] was below 10%; in assay [5], 36.1%. The IC50 was found to be 4.5 µM in assay [3], 16.9 nM in assay [6] and 24.3 µM in assay [7]. The EC50 in assay [4] was found to be 11.9 µM.

As to `CN(C)C(=O)n1nnc(Cc2ccc(-c3ccccc3O)cc2)n1`, in assay [1], the EC50 was found to be 53.3 µM. Moreover, the results for the Efficacy in assay [2] and in assay [5] were 445% and below 10%, respectively. The IC50 was above 100 µM in assay [3], 40.2 nM in assay [6] and 28 µM in assay [7].

Turning to `CN(C)C(=O)n1nnc(Cc2ccc(-c3cccc(CO)c3)cc2)n1`, the Efficacy in assay [2] and in assay [5] was below 10% in each case. Moreover, the IC50 in assay [3] was above 100 µM; in assay [6] it was 10.7 nM; in assay [7], above 100 µM.

On to `CN(C)C(=O)n1nnnc1Cc1ccc(-c2cccc(O)c2)cc1`, for which the EC50 is 26.8 µM in assay [1] and 25 µM in assay [4]. In addition, the results for the Efficacy in assay [2] and in assay [5] were 35.7% and 20%, respectively. Besides, the IC50 was 67.4 µM in assay [3], 3 nM in assay [6] and above 100 µM in assay [7].

`CN(C)C(=O)n1nnc(Cc2ccc(-c3ccc(O)cc3)cc2)n1`: the EC50 in assay [1] amounted to 14.6 µM. In addition, the figures for the Efficacy in assay [2] and in assay [5] were 109% and below 10%, respectively. Besides, the IC50 was above 100 µM in assay [3], 5.4 nM in assay [6] and 30.2 µM in assay [7].

The values are drawn from ChEMBL document CHEMBL2375292, “Biaryl tetrazolyl ureas as inhibitors of endocannabinoid metabolism: modulation at the N-portion and distal phenyl ring” (Eur J Med Chem, 2013).
